Measured values reported in ChEMBL document CHEMBL4190231, “Anti-Cryptococcus Phenalenones and Cyclic Tetrapeptides from Auxarthron pseudauxarthron” (J Nat Prod, 2017).
In brackets after ≈: the same amount, converted by molar mass.

Columns and labels:
Cryptococcus neoformans = experiment: Antifungal activity against Cryptococcus neoformans H99 after 48 hrs by resazurin assay; type: functional; details: var grubii H99 , read-out: MIC100
Method in brief: (§1)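 Broth serial dilution MIC per NCCLS, in 96-well plates with YM medium (1% maltose extract, 0.2% yeast extract, 0.4% agar). Compounds were dissolved in DMSO and diluted in medium, with amphotericin B as positive control. Incubation was at 25 °C, read at 24 h for C. albicans and 48 h for C. neoformans. Read-outs were visual, OD and PrestoBlue resazurin. MIC is the lowest concentration giving 100% inhibition versus untreated growth.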

Candida albicans = experiment: Antifungal activity against Candida albicans ATCC 10231 after 24 hrs by resazurin assay; type: functional; details: ATCC 10231, 24 h, read-out: MIC100; method in brief: as §1
MDA-MB-231 = experiment: Cytotoxicity against human MDA-MB-231 cells by Celltiter-Glo assay; type: functional, cell-based
Method in brief: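 Viability was measured with CellTiter-Glo reagent added 1:1 to well medium. Plates were kept foil-covered and shaken 2 min at room temperature, paused 2 min, then shaken another 2 min. Luminescence was read on a plate reader.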

MDA-MB-453 = experiment: Cytotoxicity against human MDA-MB-453 cells by Celltiter-Glo assay; type: functional, cell-based

Structure (SMILES)	MIC (Cryptococcus neoformans)	MIC (Candida albicans)	IC50 (MDA-MB-231)	IC50 (MDA-MB-453)
COc1cc(O)c2c3c(c(O)cc(C)c13)C(=O)C(O)(C(C)C(C)=O)C2=O (configuration not stated)	3.2 µg/mL (≈ 8.93 µM)	3.2 µg/mL (≈ 8.93 µM)	> 20 µM	> 20 µM
COc1cc(O)c2c3c(c(O)cc(C)c13)C1=C(C)C(=O)CC1(O)C2=O (configuration not stated)	25.6 µg/mL (≈ 75.2 µM)	51.2 µg/mL (≈ 150 µM)	> 20 µM	> 20 µM
CCC(=O)C(C)C1(O)C(=O)c2c(O)cc(C)c3c(OC)cc(O)c(c23)C1=O (configuration not stated)	6.4 µg/mL (≈ 17.2 µM)	6.4 µg/mL (≈ 17.2 µM)	> 20 µM	> 20 µM
CCC(=O)CC1(O)C(=O)c2c(O)cc(C)c3c(OC)cc(O)c(c23)C1=O (configuration not stated)	12.8 µg/mL (≈ 35.7 µM)	25.6 µg/mL (≈ 71.4 µM)	> 20 µM	> 20 µM
COc1cc(O)c2c3c(c(O)cc(C)c13)C(=O)C(O)(CC(C)=O)C2=O (configuration not stated)	51.2 µg/mL (≈ 149 µM)	51.2 µg/mL (≈ 149 µM)	> 20 µM	> 20 µM
C[C@@H]1[C@H](O)[C@@H](C)/C=C/C=C/C=C/C=C/C=C/C=C/C=C/[C@H](O[C@@H]2O[C@H](C)[C@@H](O)[C@H](N)[C@@H]2O)C[C@@H]2O[C@](O)(C[C@@H](O)C[C@@H](O)[C@H](O)CC[C@@H](O)C[C@@H](O)CC(=O)O[C@H]1C)C[C@H](O)[C@H]2C(=O)O [AMPHOTERICIN B]	0.8 µg/mL (≈ 0.866 µM)	0.8 µg/mL (≈ 0.866 µM)		
